The source of these data is ChEMBL document CHEMBL1134377, “New synthesis of benzo-delta-carbolines, cryptolepines, and their salts: in vitro cytotoxic, antiplasmodial, and antitrypanosomal activities of delta-carbolines, benzo-delta-carbolines, and cryptolepines” (J Med Chem, 2001).

The subject of test [1] is L6. The test can be described thus: In vitro cytotoxicity against L6 cells. Type of test: functional, cell-based, Rattus norvegicus. Conditions: Rattus norvegicus, L6.
Test [2] can be described thus: In vitro cell survival assay on cancer KB cell lines. Type of test: functional, cell-based, Homo sapiens. The essentials:
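KB oral epidermoid carcinoma cells in MEM with 10% FCS, 25 000 cells/well; serial dilutions (DMSO or water) added at plating; 3 days at 37 °C, 5% CO2; viability by neutral red uptake 8-16 h, SDS lysis, absorbance 540 nm.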

Test [3] has as its system Plasmodium falciparum. Briefly: Antiplasmodial activity against chloroquine-resistant Plasmodium falciparum K1. Type of test: functional, organism-based. Conditions: Plasmodium falciparum. In a few lines: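 K1 strain kept in continuous culture on human erythrocytes. Asynchronous cultures (1% parasitemia, 1% final hematocrit) exposed to serial dilutions of drug (DMSO stocks; final DMSO ≤0.2%) for 24 h at 37 °C. 0.5 µCi [3H]hypoxanthine per well was then added for a further 24 h. Inhibition is incorporation versus untreated controls on the same plate. IC50 taken from concentration-response curves, mean ± SD of several independent experiments.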

Test [4] has as its system Plasmodium falciparum. The test can be described thus: Selectivity index against Plasmodium falciparum. The test is classed as functional.
Test [5] concerns Trypanosoma cruzi. The test can be described thus: Antitrypanosomal activity against (Trypanosoma cruzi) trypomastigotes (concentration of compound tested on trypomastigote motility). Type of test: functional, organism-based. The following applies: Trypanosoma cruzi. The essentials:
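Tulahuen LacZ clone 4 trypomastigotes harvested from infected murine L6 muscle cell cultures; 2-fold drug dilutions from 200 to 1.5 µM, 48 h; motility scored by microscopy; value is concentration with no detectable motility effect, mean of 2 independent experiments.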

In test [6] the test system is Trypanosoma cruzi. Briefly: Antitrypanosomal activity against Trypanosoma cruzi amastigotes. The test is classed as functional, organism-based. Conditions: Trypanosoma cruzi.
The subject of test [7] is Trypanosoma cruzi. Briefly: Antitrypanosomal activity against Trypanosoma cruzi epimastigotes. The test is classed as functional, organism-based. Conditions: Trypanosoma cruzi.
The test system of test [8] is Trypanosoma cruzi. Briefly: Index of selectivity was determined in Trypanosoma cruzi. The test is classed as functional. The essentials: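 Ratio of IC50 on L6 cells to IC50 on intracellular amastigote proliferation of T. cruzi.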
Test [9] in a line: In vitro cytotoxicity against L6 cells.

As a reminder, the IC50 is the concentration at which inhibition is half-maximal. As for `CC(C)c1c2ccccc2[n+](C)c2c1[nH]c1ccccc12.O=S(=O)([O-])C(F)(F)F`, the IC50 was 15.1 µM in [1]; 6.4 µM in [2] (kb); 1.3 µM in test [3]; 12.5 µM in test [5]; 3.3 µM in test [6]; 0.73 µM in test [7]. For the same molecule, the IS in test [4] is reported as 12.6; in test [8] it was 4.6.
Regarding `Cc1c2nc3ccccc3c-2[nH]c2ccccc12`, the IC50 turned out to be 18.9 µM in test [1]; 40 µM in test [2] (Homo sapiens, KB); 74.6 µM in [3]; 25 µM in test [5]; 4.7 µM in test [6]; 3.9 µM in test [7]. In addition, the IS in test [4] amounted to 0.25; in test [8], 4.
Regarding `Cc1c2ccccc2[n+](C)c2c1[nH]c1ccccc12.O=S(=O)([O-])C(F)(F)F`, the IC50 in [1] was 1.4 µM; in [2] (kb), 0.57 µM; in [3] it was 0.062 µM; in test [5], 12.5 µM; in [6] it was 0.074 µM; in test [7], 0.3 µM. Moreover, the IS was determined as 22.5 in [4] and 18.9 in test [8].
In the case of `Clc1c2nc3ccccc3c-2[nH]c2ccccc12`, the IC50 in test [3] worked out at 74.6 µM; in test [5], 50 µM; in test [6], 6.7 µM; in [7], 6.3 µM; in test [9], 43.2 µM. Besides, the values for the IS in test [4] and in test [8] were 1.7 and 6.4, respectively.
`CCc1c2nc3ccccc3c-2n(C)c2ccccc12`: the IC50 in test [1] was found to be 5.9 µM; in [2] (Homo sapiens, KB), 0.7 µM; in test [3] it was 1.1 µM; in [5], 6.25 µM; in test [6], 0.18 µM; in test [7], 3.2 µM. Besides, the IS turned out to be 5.5 in test [4] and 33 in test [8].
Take `c1ccc2nc3c(cc2c1)[nH]c1ccccc13` [QUINDOLINE]: the IC50 in test [1] came out at 48.6 µM; in [2] (Homo sapiens, KB), 45 µM; in test [3] it was 36.2 µM; in [5], 50 µM; in test [6] it was 14.2 µM; in test [7], 8.7 µM. The IS came to 1.3 in test [4] and 3.4 in test [8].
